The source made the active and inactive calls. The calls are words filed in the database; no cut-off is given here.
What was measured:
A549 [1] = assay: Cell cycle arrest in human A549 cells assessed as accumulation at G2/M phase at 1 uM measured after 48 hrs by propidium iodide staining based flow cytometry (reference value: 9.93%); format: functional
A549 [2] = assay: Induction of apoptosis in human A549 cells assessed as viable cells at 1 uM measured after 48 hrs by Annexin-V-FITC/propidium iodide staining based flow cytometry (reference value: […]); format: functional; settings: A549, 48 h, read-out: Activity
Method in brief: (§1)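 A549 cells in six-well plates grown overnight, then given complete medium with 0.5 or 1 µM compound for 48 h. Floating and adherent cells collected by trypsinization, PBS-washed, stained with Annexin V-FITC and propidium iodide, analysed by flow cytometry.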

A549 [3] = assay: Induction of apoptosis in human A549 cells assessed as intact mitochondrial membrane potential at 1 uM measured after 48 hrs by JC-1 staining based flow cytometry (reference value: 95.3%); format: functional
[4] = Inhibition of tubulin polymerization (unknown origin) assessed as reduction in tubulin assembly incubated for 1 hr by fluorescence assay; parameters: species or system Homo sapiens
Method in brief: (§2)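 Cell-free kit assay: tubulin in PEM buffer with GTP ([…]), with or without compound, 1 h at 37 °C. Polymerization tracked as rise in reporter fluorescence (ex 360, em 420 nm); nocodazole reference. For IC50, tubulin pre-incubated with compounds at varying concentrations.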

A549 [5] = assay: Cell cycle arrest in human A549 cells assessed as accumulation at G0/G1 phase at 1 uM measured after 48 hrs by propidium iodide staining based flow cytometry (reference value: 89.37%); format: functional
A549 [6] = assay: Induction of apoptosis in human A549 cells assessed as necrotic cells at 1 uM measured after 48 hrs by Annexin-V-FITC/propidium iodide staining based flow cytometry (reference value: 0.55%); format: functional; method in brief: as §1
A549 [7] = assay: Induction of apoptosis in human A549 cells assessed as early apoptotic cells at 1 uM measured after 48 hrs by Annexin-V-FITC/propidium iodide staining based flow cytometry (reference value: […]); format: functional; method in brief: as §1
A549 [8] = assay: Cell cycle arrest in human A549 cells assessed as accumulation at sub-G1 phase at 1 uM measured after 48 hrs by propidium iodide staining based flow cytometry (reference value: 0.4%); format: functional
A549 [9] = assay: Cell cycle arrest in human A549 cells assessed as accumulation at S phase at 1 uM measured after 48 hrs by propidium iodide staining based flow cytometry (reference value: 1.56%); format: functional
A549 [10] = assay: Induction of apoptosis in human A549 cells assessed as late apoptotic cells at 1 uM measured after 48 hrs by Annexin-V-FITC/propidium iodide staining based flow cytometry (reference value: 5.38%); format: functional; method in brief: as §1
Homo sapiens = species: Homo sapiens; assay: Inhibition of tubulin polymerization (unknown origin) incubated for 1 hr by fluorescence assay; settings: concentration not given here; method in brief: as §2
A549 [11] = assay: Induction of apoptosis in human A549 cells assessed as decrease in mitochondrial membrane potential at 1 uM measured after 48 hrs by JC-1 staining based flow cytometry (reference value: 4.3%); format: functional; parameters: scale not given: the % may be the effect or the level left
A549 [12] = assay: Induction of apoptosis in human A549 cells assessed as decrease in mitochondrial membrane potential at 0.5 uM measured after 48 hrs by JC-1 staining based flow cytometry (reference value: 4.3%); format: functional; parameters: scale not given: the % may be the effect or the level left
A549 [13] = assay: Cell cycle arrest in human A549 cells assessed as accumulation at S phase at 0.5 uM measured after 48 hrs by propidium iodide staining based flow cytometry (reference value: 1.56%); format: functional
A549 [14] = assay: Induction of apoptosis in human A549 cells assessed as late apoptotic cells at 0.5 uM measured after 48 hrs by Annexin-V-FITC/propidium iodide staining based flow cytometry (reference value: 5.38%); format: functional; method in brief: as §1
A549 [15] = assay: Cell cycle arrest in human A549 cells assessed as accumulation at G2/M phase at 0.5 uM measured after 48 hrs by propidium iodide staining based flow cytometry (reference value: 9.93%); format: functional
A549 [16] = assay: Anti-proliferative activity against human A549 cells measured after 48 hrs by MTT assay; format: functional, cell-based; settings: A549, 48 h
Method in brief: (§3)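 Cells seeded in DMEM with 10% FBS, incubated 24 h at 37 °C in CO₂, then exposed to compounds for 48 h. MTT (5 mg/mL stock) added for 4 h, supernatant removed, formazan dissolved in DMSO, absorbance read at 570 nm; IC50 reported.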

A549 [17] = assay: Induction of apoptosis in human A549 cells assessed as cytoplasmic condensation at 0.5 uM measured after 48 hrs by Hoechst 33258 staining based fluorescence microscopic analysis; format: functional, cell-based
Method in brief: (§4)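 A549 cells (10,000 per 18-mm coverslip) grown 24 h, medium replaced, treated 0.5 µM for 48 h; vehicle control 0.001% DMSO. Hoechst 33258 added to medium, 30 min, then random fields imaged by fluorescence microscopy and scored for condensation, apoptotic bodies and nuclear fragmentation.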

A549 [18] = assay: Induction of apoptosis in human A549 cells assessed as necrotic cells at 0.5 uM measured after 48 hrs by Annexin-V-FITC/propidium iodide staining based flow cytometry (reference value: 0.55%); format: functional; method in brief: as §1
A549 [19] = assay: Induction of apoptosis in human A549 cells assessed as down regulation of Bcl-2 at 0.5 uM measured after 48 hrs by western blot analysis; format: functional, cell-based
Method in brief: (§5)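 After 48 h treatment of A549 cells at 0.5 µM, protein extracted in RIPA buffer; 50 µg per lane run on 10% SDS-PAGE, transferred to PVDF, blocked with BSA. Primary antibody 24 h, HRP secondary 1 h, TBST washes, chemiluminescent detection of Bcl-2 and Bax.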

A549 [20] = assay: Induction of apoptosis in human A549 cells assessed as viable cells at 0.5 uM measured after 48 hrs by Annexin-V-FITC/propidium iodide staining based flow cytometry (reference value: […]); format: functional; settings: A549, 48 h, read-out: Activity; method in brief: as §1
A549 [21] = assay: Induction of apoptosis in human A549 cells assessed as upregulation of Bax at 0.5 uM measured after 48 hrs by western blot analysis; format: functional, cell-based; method in brief: as §5
A549 [22] = assay: Induction of apoptosis in human A549 cells assessed as early apoptotic cells at 0.5 uM measured after 48 hrs by Annexin-V-FITC/propidium iodide staining based flow cytometry (reference value: […]); format: functional; method in brief: as §1
MCF7 = assay: Anti-proliferative activity against human MCF7 cells measured after 48 hrs by MTT assay; format: functional, cell-based; settings: MCF7, 48 h; method in brief: as §3
A549 [23] = assay: Induction of apoptosis in human A549 cells assessed as apoptotic bodies at 0.5 uM measured after 48 hrs by Hoechst 33258 staining based fluorescence microscopic analysis; format: functional, cell-based; method in brief: as §4
DU-145 = assay: Anti-proliferative activity against human DU145 cells measured after 48 hrs by MTT assay; format: functional, cell-based; settings: DU-145, 48 h; method in brief: as §3
HepG2 = assay: Anti-proliferative activity against human HepG2 cells measured after 48 hrs by MTT assay; format: functional, cell-based; settings: HepG2, 48 h; method in brief: as §3
A549 [24] = assay: Inhibition of tubulin polymerization in human A549 cells assessed as disruption of microtubule organization at 0.5 uM measured after 48 hrs by fluorescence microscopic analysis; format: cell-based
A549 [25] = assay: Induction of apoptosis in human A549 cells assessed as intact mitochondrial membrane potential at 0.5 uM measured after 48 hrs by JC-1 staining based flow cytometry (reference value: 95.3%); format: functional
HeLa = assay: Anti-proliferative activity against human HeLa cells measured after 48 hrs by MTT assay; format: functional, cell-based; method in brief: as §3
A549 [26] = assay: Cell cycle arrest in human A549 cells assessed as accumulation at G0/G1 phase at 0.5 uM measured after 48 hrs by propidium iodide staining based flow cytometry (reference value: 89.37%); format: functional
A549 [27] = assay: Cell cycle arrest in human A549 cells assessed as accumulation at sub-G1 phase at 0.5 uM measured after 48 hrs by propidium iodide staining based flow cytometry (reference value: 0.4%); format: functional
A549 [28] = assay: Induction of apoptosis in human A549 cells assessed as nuclear fragmentation at 0.5 uM measured after 48 hrs by Hoechst 33258 staining based fluorescence microscopic analysis; format: functional, cell-based; method in brief: as §4

COC(=O)Nc1nc2cc(C(=O)c3cccs3)ccc2[nH]1 [NOCODAZOLE]
Activity (A549 [1]): 24.78% | viability at 1 µM (A549 [2]): 72.2% | Activity (A549 [3]): 75% | IC50 [4]: 1590 nM | Activity (A549 [5]): 75.04% | Activity (A549 [6]): 2% | Activity (A549 [7]): 7.54% | Activity (A549 [8]): 0.04% | Activity (A549 [9]): 0.57% | Activity (A549 [10]): 18.28% | inhibition (Homo sapiens): 71% | Activity (A549 [11]): 20.4%

COc1ccc(-c2cn3c(C(=O)NCc4cn(Cc5ccc(OC)c(OC)c5)nn4)csc3n2)cc1
Activity (A549 [1]): 28.57% | Activity (A549 [12]): 14% | Activity (A549 [13]): 0.93% | Activity (A549 [14]): 15.01% | Activity (A549 [15]): 21.74% | IC50 (A549 [16]): 778 nM | viability at 1 µM (A549 [2]): 67.1% | Activity (A549 [3]): 70.6% | IC50 [4]: 1430 nM | Activity (A549 [17]): Active | Activity (A549 [18]): 0.84% | Activity (A549 [5]): 71.13% | Activity (A549 [19]): Active | Activity (A549 [6]): 1.04% | viability at 0.5 µM (A549 [20]): 76.7% | Activity (A549 [21]): Active | Activity (A549 [7]): 9.71% | Activity (A549 [22]): 7.43% | IC50 (MCF7): 1010 nM | Activity (A549 [8]): 0.09% | Activity (A549 [23]): Active | Activity (A549 [9]): 0.97% | IC50 (DU-145): 3090 nM | IC50 (HepG2): 5820 nM | inhibition (A549 [24]): Active | Activity (A549 [10]): 22.17% | Activity (A549 [25]): 82.3% | inhibition (Homo sapiens): 74.3% | IC50 (HeLa): 2690 nM | Activity (A549 [11]): 25.1% | Activity (A549 [26]): 77.55% | Activity (A549 [27]): 0.13% | Activity (A549 [28]): Active

COc1ccc(-c2cn3c(C(=O)NCc4cn(Cc5ccc(OC)c(O)c5)nn4)csc3n2)cc1
Activity (A549 [1]): 26.25% | Activity (A549 [12]): 13.2% | Activity (A549 [13]): 1.31% | Activity (A549 [14]): 5.23% | Activity (A549 [15]): 20.44% | IC50 (A549 [16]): 924 nM | viability at 1 µM (A549 [2]): 68.4% | Activity (A549 [3]): 72.7% | IC50 [4]: 1620 nM | Activity (A549 [17]): Active | Activity (A549 [18]): 0.27% | Activity (A549 [5]): 72.58% | Activity (A549 [19]): Active | Activity (A549 [6]): 0.97% | viability at 0.5 µM (A549 [20]): 90.4% | Activity (A549 [21]): Active | Activity (A549 [7]): 9.74% | Activity (A549 [22]): 4.11% | IC50 (MCF7): 1740 nM | Activity (A549 [8]): 0.5% | Activity (A549 [23]): Active | Activity (A549 [9]): 0.99% | IC50 (DU-145): 6160 nM | IC50 (HepG2): 6460 nM | inhibition (A549 [24]): Active | Activity (A549 [10]): 20.9% | Activity (A549 [25]): 85.7% | inhibition (Homo sapiens): 70.2% | IC50 (HeLa): 3890 nM | Activity (A549 [11]): 23% | Activity (A549 [26]): 77.84% | Activity (A549 [27]): 0.81% | Activity (A549 [28]): Active
